The text below walks through data of ChEMBL document CHEMBL2086318, “Synthesis and in vitro antimycobacterial activity of 2-methoxybenzanilides and their thioxo analogues” (Eur J Med Chem, 2012).

What all share (type): functional
Experiment [1] deals with Mycobacterium tuberculosis. Description: Antimycobacterial activity against Mycobacterium tuberculosis My 331/88 after 21 days by micromethod. To be noted: My 331/88, 504 h. The gist of the method:
(§1)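 MIC by micromethod at 37 °C, read after 14 and 21 days. Inocula were M. tuberculosis My 331/88 at 10^-3 dilution and M. avium My 330/88 at 10^-5 dilution. Compounds added in DMSO across 1000, 500, 250, 125, 62.5, 32, 16, 8, 4, 2, 1 and 0.5; isoniazid standard in sterile water. MIC taken as the lowest concentration inhibiting growth.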

In experiment [2] the test system is Mycobacterium kansasii. Description: Antimycobacterial activity against Mycobacterium kansasii My 6509/96 clinical isolate after 14 days by micromethod. The conditions noted are these: My 6509/96, 336 h.
The test system of experiment [3] is Mycobacterium kansasii. Description: Antimycobacterial activity against Mycobacterium kansasii My 235/80 after 7 days by micromethod. The conditions noted are these: My 235/80, 168 h.
The subject of experiment [4] is Mycobacterium avium. Briefly: Antimycobacterial activity against Mycobacterium avium My 330/88 after 14 days by micromethod. To be noted: My 330/88, 336 h.
Experiment [5] has as its system Mycobacterium kansasii. Description: Antimycobacterial activity against Mycobacterium kansasii My 6509/96 clinical isolate after 21 days by micromethod. The conditions noted are these: My 6509/96, 504 h.
The subject of experiment [6] is Mycobacterium kansasii. Description: Antimycobacterial activity against Mycobacterium kansasii My 235/80 after 21 days by micromethod. The conditions noted are these: My 235/80, 504 h.
For experiment [7], the system named is Mycobacterium tuberculosis. Briefly: Antimycobacterial activity against Mycobacterium tuberculosis My 331/88 after 14 days by micromethod. To be noted: My 331/88, 336 h. The procedure, abridged:
as §1

Experiment [8] relates to Mycobacterium kansasii. Briefly: Antimycobacterial activity against Mycobacterium kansasii My 235/80 after 14 days by micromethod. To be noted: My 235/80, 336 h.
The test system of experiment [9] is Mycobacterium avium. Briefly: Antimycobacterial activity against Mycobacterium avium My 330/88 after 21 days by micromethod. The conditions noted are these: My 330/88, 504 h.
For experiment [10], the system named is Mycobacterium kansasii. Description: Antimycobacterial activity against Mycobacterium kansasii My 6509/96 clinical isolate after 7 days by micromethod. To be noted: My 6509/96, 168 h.

Converted amounts (≈) assume the structure as drawn.

On to `COc1ccc(Cl)cc1C(=S)Nc1ccc(Cl)c(Cl)c1`, for which the MIC (usually the smallest concentration in the dilution series that meets the test's criterion for growth inhibition) in experiment [1] came to 8 µM (≈ 2.77 µg/mL); in the experiment with Mycobacterium kansasii [2], 125 µM (≈ 43.3 µg/mL); with Mycobacterium kansasii [3], 32 µM (≈ 11.1 µg/mL); against Mycobacterium avium [4], 32 µM (≈ 11.1 µg/mL); against Mycobacterium kansasii [5], 125 µM (≈ 43.3 µg/mL); in the experiment with Mycobacterium kansasii [6], 62.5 µM (≈ 21.7 µg/mL). Further, the MIC in experiment [7] was 8 µM (≈ 2.77 µg/mL); in the experiment on Mycobacterium kansasii [8], 62.5 µM (≈ 21.7 µg/mL); in the experiment with Mycobacterium avium [9], 62.5 µM (≈ 21.7 µg/mL); with Mycobacterium kansasii [10] it was 62.5 µM (≈ 21.7 µg/mL).
Turning to `COc1ccc(Cl)cc1C(=S)Nc1cccc(Br)c1`, the MIC in experiment [1] came to 32 µM (≈ 11.4 µg/mL); in the experiment on Mycobacterium kansasii [2] it was 32 µM (≈ 11.4 µg/mL); in the experiment with Mycobacterium kansasii [3], 16 µM (≈ 5.71 µg/mL); in the experiment with Mycobacterium avium [4], 32 µM (≈ 11.4 µg/mL); against Mycobacterium kansasii [5] it was 32 µM (≈ 11.4 µg/mL); against Mycobacterium kansasii [6], 32 µM (≈ 11.4 µg/mL). In addition, the minimum inhibitory concentration (MIC) (in experiment [7]; in the experiment with Mycobacterium kansasii [8]; in the experiment with Mycobacterium avium [9]; against Mycobacterium kansasii [10]) was 32 µM (≈ 11.4 µg/mL) throughout.
For `COc1ccc(Cl)cc1C(=S)Nc1cccc(Cl)c1`, the MIC was 16 µM (≈ 5 µg/mL) in [1]; 16 µM (≈ 5 µg/mL) against Mycobacterium kansasii [2]; 8 µM (≈ 2.5 µg/mL) with Mycobacterium kansasii [3]; 32 µM (≈ 9.99 µg/mL) against Mycobacterium avium [4]; 32 µM (≈ 9.99 µg/mL) in the experiment on Mycobacterium kansasii [5]; 16 µM (≈ 5 µg/mL) in the experiment with Mycobacterium kansasii [6]. Moreover, the MIC amounted to 16 µM (≈ 5 µg/mL) in experiment [7], 16 µM (≈ 5 µg/mL) with Mycobacterium kansasii [8], 32 µM (≈ 9.99 µg/mL) against Mycobacterium avium [9] and 16 µM (≈ 5 µg/mL) in the experiment on Mycobacterium kansasii [10].
For `COc1cc(Cl)ccc1C(=O)Nc1cccc(Br)c1`, the MIC in experiment [1] turned out to be 250 µM (≈ 85.2 µg/mL); with Mycobacterium kansasii [2], 125 µM (≈ 42.6 µg/mL); against Mycobacterium kansasii [3], 125 µM (≈ 42.6 µg/mL); in the experiment on Mycobacterium avium [4], 125 µM (≈ 42.6 µg/mL); against Mycobacterium kansasii [5], 125 µM (≈ 42.6 µg/mL); against Mycobacterium kansasii [6] it was 125 µM (≈ 42.6 µg/mL). The MIC was determined as 250 µM (≈ 85.2 µg/mL) in experiment [7], 125 µM (≈ 42.6 µg/mL) in the experiment with Mycobacterium kansasii [8], 125 µM (≈ 42.6 µg/mL) against Mycobacterium avium [9] and 125 µM (≈ 42.6 µg/mL) with Mycobacterium kansasii [10].
Take `COc1cc(Cl)ccc1C(=O)Nc1ccc(Br)cc1`: the MIC turned out to be 125 µM (≈ 42.6 µg/mL) in experiment [1]; 8 µM (≈ 2.72 µg/mL) in the experiment on Mycobacterium kansasii [2]; 4 µM (≈ 1.36 µg/mL) in the experiment on Mycobacterium kansasii [3]; 8 µM (≈ 2.72 µg/mL) against Mycobacterium avium [4]; 32 µM (≈ 10.9 µg/mL) in the experiment with Mycobacterium kansasii [5]; 32 µM (≈ 10.9 µg/mL) against Mycobacterium kansasii [6]. Also, the MIC was determined as 62.5 µM (≈ 21.3 µg/mL) in experiment [7], 8 µM (≈ 2.72 µg/mL) against Mycobacterium kansasii [8], 32 µM (≈ 10.9 µg/mL) against Mycobacterium avium [9] and 4 µM (≈ 1.36 µg/mL) against Mycobacterium kansasii [10].
`COc1ccc(Cl)cc1C(=O)Nc1cccc(Cl)c1`: the MIC in experiment [1] was 250 µM (≈ 74 µg/mL); with Mycobacterium kansasii [2], 250 µM (≈ 74 µg/mL); in the experiment with Mycobacterium kansasii [3] it was 62.5 µM (≈ 18.5 µg/mL); in the experiment on Mycobacterium avium [4] it was 250 µM (≈ 74 µg/mL); with Mycobacterium kansasii [5] it was 250 µM (≈ 74 µg/mL); in the experiment with Mycobacterium kansasii [6], 250 µM (≈ 74 µg/mL). The MIC is 250 µM (≈ 74 µg/mL) in experiment [7], 250 µM (≈ 74 µg/mL) against Mycobacterium kansasii [8], 250 µM (≈ 74 µg/mL) in the experiment with Mycobacterium avium [9] and 125 µM (≈ 37 µg/mL) against Mycobacterium kansasii [10].
Consider `COc1cc(Cl)ccc1C(=O)Nc1ccc([N+](=O)[O-])cc1`, for which the MIC in [1] came out at 250 µM (≈ 76.7 µg/mL); against Mycobacterium kansasii [2] it was 125 µM (≈ 38.3 µg/mL); in the experiment on Mycobacterium kansasii [3], 125 µM (≈ 38.3 µg/mL); with Mycobacterium avium [4], 250 µM (≈ 76.7 µg/mL); in the experiment on Mycobacterium kansasii [5], 125 µM (≈ 38.3 µg/mL); with Mycobacterium kansasii [6] it was 250 µM (≈ 76.7 µg/mL). For the same molecule, the MIC stood at 250 µM (≈ 76.7 µg/mL) in experiment [7], 250 µM (≈ 76.7 µg/mL) in the experiment with Mycobacterium kansasii [8], 250 µM (≈ 76.7 µg/mL) in the experiment on Mycobacterium avium [9] and 125 µM (≈ 38.3 µg/mL) in the experiment on Mycobacterium kansasii [10].
As to `COc1cc(Cl)ccc1C(=O)Nc1ccc(Cl)c(Cl)c1`, the MIC (in experiment [1]; against Mycobacterium kansasii [2]; in the experiment on Mycobacterium kansasii [3]; against Mycobacterium avium [4]; in the experiment on Mycobacterium kansasii [5]; in the experiment on Mycobacterium kansasii [6]) was 125 µM (≈ 41.3 µg/mL) in each case. Moreover, the MIC (in [7]; in the experiment on Mycobacterium kansasii [8]; in the experiment with Mycobacterium avium [9]; with Mycobacterium kansasii [10]) was 125 µM (≈ 41.3 µg/mL) in each case.
`NNC(=O)c1ccncc1` [ISONIAZID]: the MIC in experiment [1] was 0.5 µM (≈ 0.0686 µg/mL); in the experiment with Mycobacterium kansasii [2], 4 µM (≈ 0.549 µg/mL); in the experiment on Mycobacterium kansasii [3], more than 250 µM; against Mycobacterium avium [4], 200 µM (≈ 27.4 µg/mL); against Mycobacterium kansasii [5] it was 4 µM (≈ 0.549 µg/mL); in the experiment with Mycobacterium kansasii [6], 250 µM (≈ 34.3 µg/mL). For the same molecule, the MIC is 0.5 µM (≈ 0.0686 µg/mL) in experiment [7], 200 µM (≈ 27.4 µg/mL) with Mycobacterium kansasii [8], 250 µM (≈ 34.3 µg/mL) against Mycobacterium avium [9] and 4 µM (≈ 0.549 µg/mL) in the experiment with Mycobacterium kansasii [10].
